Compound activity deposited in PubChem by The Scripps Research Institute Molecular Screening Center.
NR2E3 ag-1 – NR2E3 agonists in two-hybrid cells, primary screen, cell-based, luminescence, CHO-S, Gal4-NCOR/VP16-NR2E3 | 360,000 compounds, 0.35% hits | Photoreceptor-specific nuclear receptor (Homo sapiens), Q9Y5X4 | inhibition of corepressor binding, % at 3.98 µM | luciferase;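 active = inhibition above the mean of all tested compounds plus 3 SD, cut at about 70% in these data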;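 note: 0% = DMSO with NR2E3 transfected cells and 100% = cells lacking NR2E3 construct; higher means lower luciferase signal from less NR2E3 corepressor binding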
SMARCA2 act – SMARCA2 (BRM) function activators, primary screen, cell-based, luminescence, high throughput. MG213 cells, MMTV-luciferase reporter, dexamethasone, overnight. activation, % at 9.1 µM. 370,000 compounds, 1% hits; in the data active = activation above about 7.8%;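 note: 0% = vehicle wells and 100% = reference activator wells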
COUP-TFII inh – NR2F2 transcriptional activity inhibitors, primary screen, cell-based, luciferase reporter, HEK293T, luminescence; 370,000 compounds, 0.7% hits; COUP transcription factor 2 (Homo sapiens), P24468; inhibition, % at 8.6 µM; HEK293T NGFI-A luciferase reporter;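 active = inhibition above a per-plate cutoff, mean inhibition of test wells between control levels plus 3 SD, cut at about 38% in these data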;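 note: cells cotransfected with COUP-TFII expression vector driving the NGFI-A reporter; 0% = median of COUP-TF2 test wells and 100% = reporter-only cells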
NR2E3 ag-2 – inhibitors of NR2E3-RetCOR corepressor binding, primary screen, NR2E3 agonist project, biochemical, TR-FRET, GST-NR2E3, biotin-RetCOR | Photoreceptor-specific nuclear receptor (Homo sapiens), Q9Y5X4 | 1536-well | inhibition of corepressor binding, % at 4.78 µM | 320,000 compounds, 0.12% hits | AID 2300, 2010;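 active = percent inhibition above the cutoff of mean plus 3 SD of all tested compounds, set per screening campaign, cut at about 20% in these data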;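 note: 0% = DMSO wells and 100% = biotin wells as full block of FRET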
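Format: 1536-well format; test system: GST-NR2E3 and biotin-RetCOR proteins; read-out basis: percent inhibition of TR-FRET ratio; timing: 5 h incubation at 4 °C; detection: time-resolved FRET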
GalR3 antagonist – GalR3 antagonists in HEK293 cells, primary screen, cell-based, fluorescence readout. HEK293 GalR3-CNG cAMP membrane potential fluorescence; galR3 body fused to GalR1 C-terminus. inhibition, % at 3 µM. 360,000 compounds, 0.44% hits. AID 651719, 2012;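 active = inhibition above the screen-wide average plus 3 SD, cut at about 13% in these data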;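 note: forskolin and galanin both at EC90 stimulate the cells; cAMP rise reported by CNG channel membrane potential dye signal; 0% = forskolin plus galanin with DMSO and 100% = forskolin alone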
Target sequence (O60755 1-299 limits assumed): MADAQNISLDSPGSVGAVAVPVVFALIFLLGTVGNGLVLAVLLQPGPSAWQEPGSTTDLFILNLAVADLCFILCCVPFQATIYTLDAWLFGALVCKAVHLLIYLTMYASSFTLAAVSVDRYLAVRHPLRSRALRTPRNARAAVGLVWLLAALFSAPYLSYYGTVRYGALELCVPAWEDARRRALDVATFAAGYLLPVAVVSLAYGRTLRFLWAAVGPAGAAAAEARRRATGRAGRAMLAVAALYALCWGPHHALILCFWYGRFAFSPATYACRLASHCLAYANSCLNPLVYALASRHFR
SMARCA2 conf – SMARCA2 (BRM) function activators, confirmation, cell-based, luminescence, triplicate; 3,500 compounds, 30% hits; AID 652260, 2013; activation, % at 9.1 µM; MG213 cells, MMTV-luciferase with dexamethasone, overnight; MG213 cells expressing E1A, Rb sequestered; DMSO wells 0%, reference activator 100%; shares compounds with SMARCA2 act;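 active = activation above its plate's cutoff, the mean activation of tested wells plus 3 SD, cut at about 7.9% in these data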
VP16 Luc act – GAL4-VP16 luciferase reporter activation, counter-screen for SMARCA2 (BRM) activator project, cell-based, pG5luc, luminescence, high throughput | activation, % at 9.1 µM | shares compounds with SMARCA2 act | 3,500 compounds, 41% hits | HEK293 GAL4-VP16 pG5luc reporter; scaled: DMSO wells 0%, SAHA wells 100%;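 active = activation above the solvent-only control well mean plus 3 SD, averaged across control plates, cut at about 5.2% in these data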
* = called active by the depositor. Compounds with a hit are over-represented: about 2.2% of the library has one in this group of screens.

How did O=C(/C=C/Nc1ccc(F)c(Cl)c1)c1ccccc1 do in these assays?
NR2E3 ag-1: -75.0; SMARCA2 act: 9.3*; COUP-TFII inh: -15.8; NR2E3 ag-2: 2.7; GalR3 antagonist: -11.0; SMARCA2 conf: 6.7; VP16 Luc act: 13.3*

Results for O=C(Nc1cccc(-c2ccc(N3CCOCC3)nn2)c1)c1cccc(Cl)c1 ?
NR2E3 ag-1: -47.0; SMARCA2 act: 9.4*; COUP-TFII inh: -33.6; GalR3 antagonist: -2.8; SMARCA2 conf: 5.3; VP16 Luc act: 7.0*

Results for Cc1ccc(-n2c(SCC(=O)Nc3ccc4c(c3)OCCO4)nnc2-c2cnccn2)cc1 ?
SMARCA2 act: -6.0; COUP-TFII inh: 15.9

Results for CCCCCC(=O)NC1CCCCN(Cc2ccccc2C)C1=O (stereo not drawn) ?
SMARCA2 act: -1.2; COUP-TFII inh: 9.5

How did C/C(=N\NC(=O)c1sccc1C)c1ccncc1 do in these assays?
NR2E3 ag-1: -147.3; SMARCA2 act: 9.2*; COUP-TFII inh: -52.7; NR2E3 ag-2: -0.9; GalR3 antagonist: -1.4; SMARCA2 conf: 9.4*; VP16 Luc act: 10.5*

Results for COc1ccc2c(c1OC)C(=O)N(c1cccc(C)c1)C2 ?
NR2E3 ag-1: -136.1; SMARCA2 act: 7.2; COUP-TFII inh: -60.6; NR2E3 ag-2: 3.5; GalR3 antagonist: -5.2

Results for Cc1ccc(Cn2ncc(Cl)c(Cl)c2=O)cc1 ?
NR2E3 ag-1: -9.5; SMARCA2 act: 7.7; COUP-TFII inh: -2.6; NR2E3 ag-2: 5.7; GalR3 antagonist: -4.7

How did COc1ccccc1Cc1c(-c2ccccc2)nc2ccc(Cl)cn12 do in these assays?
NR2E3 ag-1: -9.6; SMARCA2 act: 10.9*; COUP-TFII inh: -21.9; GalR3 antagonist: -0.5; SMARCA2 conf: 2.8; VP16 Luc act: 4.3

Results for Cc1ccc(NC(=O)CSc2cccc[n+]2[O-])c([N+](=O)[O-])c1 ?
NR2E3 ag-1: -13.0; SMARCA2 act: 8.4*; COUP-TFII inh: 1.7; NR2E3 ag-2: 2.4; GalR3 antagonist: 0.3; SMARCA2 conf: 0.3; VP16 Luc act: 0.6

What do the screens show for `Cc1ccc(-c2nc(C3CCCN(S(=O)(=O)c4ccc(Cl)s4)C3)no2)cc1` (stereo not drawn)?
SMARCA2 act: -3.4; COUP-TFII inh: -7.4

How did Cc1cc(NC(=O)CSc2n[nH]c(-c3ccccc3Br)n2)no1 do in these assays?
NR2E3 ag-1: 1.3; SMARCA2 act: -2.8; COUP-TFII inh: 11.6; GalR3 antagonist: -5.7

Results for COc1cccc(/C=N\N2CCN(c3ccc(C)cc3)CC2)c1O ?
SMARCA2 act: -1.5; COUP-TFII inh: -13.0

How did CCOC(=O)C(Nc1ccc2ccccc2c1)C(=O)OCC do in these assays?
NR2E3 ag-1: -104.5; SMARCA2 act: 8.3*; COUP-TFII inh: -18.1; NR2E3 ag-2: -3.2; GalR3 antagonist: -1.8; SMARCA2 conf: 7.9*; VP16 Luc act: 1.7

How did COc1cccc(-c2cnc3c(NC(C)=O)cc(-c4cccc(C(=O)NCCN(C)C)c4)cn23)c1 do in these assays?
NR2E3 ag-1: 20.9; SMARCA2 act: 10.9*; COUP-TFII inh: -34.1; GalR3 antagonist: -1.9; SMARCA2 conf: 22.1*; VP16 Luc act: -0.4
